This passage reports folding enthalpy and Tm results from the array DNA melting data of Ke et al. (doi:10.1101/2024.01.08.574731).

A short description of data set [1]: folding enthalpy; higher = less favourable; fluorescence melt of hairpins on a sequencing array, two-state fit. The note with it: sodium 0.088 M. In a few lines: (§1)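 Folding enthalpy and melting temperature were estimated with bootstrapped two-state fits and combined across four replicates by inverse-variance weighting, with fitted temperatures raised by 9.35 °C to match UV melts. The data were Cy3 fluorescence of library hairpins, with annealed Cy3 and quencher oligos, on a sequenced MiSeq flow cell in 50 mM Na-HEPES pH 8.0, 25 mM NaCl, imaged in 2.5 °C steps up to 60 °C and normalised to pre-quench Cy3 and control constructs.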

The nature of data set [2]: melting temperature; fluorescence melt of hairpins on a sequencing array, two-state fit, raised by 9.35 °C to match UV melts. The note with it: sodium 0.088 M. In a few lines:
as §1

Turning to GATCTCCCCAGAGATC ((((((....)))))), in data set [1], the folding enthalpy was -42.9 kcal/mol. In data set [2], the Tm stood at 55.7 °C.

On to GATCTCCCCGAGATC ((((((...)))))), for which, in data set [1], the folding enthalpy is -36.9 kcal/mol. Moreover, the Tm in data set [2] came to 55.3 °C.

On to GATCTCCCCTGAGATC ((((((....)))))), for which, in data set [1], the folding enthalpy is -45.1 kcal/mol. Also, the Tm in data set [2] was determined as 51.6 °C.

On to GATCTCCCGGAGATC ((((((...)))))), for which the folding enthalpy in data set [1] is -37.4 kcal/mol. In addition, the Tm in data set [2] turned out to be 53.8 °C.

As for GATCTCCCTGGAGATC ((((((....)))))), the folding enthalpy in data set [1] was -43.7 kcal/mol. Also, the Tm in data set [2] amounted to 59.4 °C.

Turning to GATCTCCGCGGAGATC ((((((....)))))), the folding enthalpy in data set [1] was -50.1 kcal/mol. The Tm in data set [2] amounted to 60.9 °C.

As to GATCTCCGTAGAGATC ((((((....)))))), in data set [1], the folding enthalpy is -42 kcal/mol. The Tm in data set [2] turned out to be 55.1 °C.

On to GATCTCCTCAGAGATC ((((((....)))))), for which the folding enthalpy in data set [1] is -37.7 kcal/mol. For the same sequence, the Tm in data set [2] came out at 55.9 °C.

On to GATCTCGACGGAGATC ((((((....)))))), for which the folding enthalpy in data set [1] is -48.4 kcal/mol. The Tm in data set [2] stood at 54.3 °C.

Turning to GATCTCGATGGAGATC ((((((....)))))), in data set [1], the folding enthalpy is -33.4 kcal/mol. Further, the Tm in data set [2] was determined as 52.9 °C.

In the case of GATCTCGCAGAGATC ((((((...)))))), in data set [1], the folding enthalpy was -30.5 kcal/mol. In addition, in data set [2], the Tm was determined as 68 °C.

Regarding GATCTCGCCAGAGATC ((((((....)))))), the folding enthalpy in data set [1] is -37.1 kcal/mol. Moreover, in data set [2], the Tm was 69 °C.

GATCTCGCCCGAGATC ((((((....)))))): the folding enthalpy in data set [1] is -39.2 kcal/mol. Besides, in data set [2], the Tm is 56.2 °C.

For GATCTCGCGCGAGATC ((((((....)))))), in data set [1], the folding enthalpy was -48.4 kcal/mol. For the same sequence, in data set [2], the Tm turned out to be 62.5 °C.

As to GATCTCGCTGGAGATC ((((((....)))))), the folding enthalpy in data set [1] is -36.8 kcal/mol. For the same sequence, the Tm in data set [2] is 54.3 °C.

With GATCTCGGAAACAAGATC (((((.(....).))))), the folding enthalpy in data set [1] is -15 kcal/mol. Also, in data set [2], the Tm came to 29 °C.

As to GATCTCGGACGAGATC ((((((....)))))), the folding enthalpy in data set [1] was -35.1 kcal/mol. Also, the Tm in data set [2] is 60.3 °C.

For the sequence GATCTCGGAGGAGATC ((((((....)))))), the folding enthalpy in data set [1] is -44.4 kcal/mol. In addition, in data set [2], the Tm was determined as 55.7 °C.

In the case of GATCTCGGATGAGATC ((((((....)))))), the folding enthalpy in data set [1] is -33.7 kcal/mol. Further, the Tm in data set [2] is 57 °C.

For the sequence GATCTCGGTGGAGATC ((((((....)))))), the folding enthalpy in data set [1] is -4.26 kcal/mol. The Tm in data set [2] was 68.6 °C.

Turning to GATCTCGTACGAGATC ((((((....)))))), the folding enthalpy in data set [1] is -39.7 kcal/mol. For the same sequence, in data set [2], the Tm is 61.7 °C.

On to GATCTCGTCAGAGATC ((((((....)))))), for which, in data set [1], the folding enthalpy is -37.5 kcal/mol. Besides, the Tm in data set [2] was 68.5 °C.

Take GATCTCGTCGAGATC ((((((...)))))): in data set [1], the folding enthalpy is -31.1 kcal/mol. Further, in data set [2], the Tm worked out at 55.7 °C.

Turning to GATCTCGTGGAGATC ((((((...)))))), the folding enthalpy in data set [1] was -39 kcal/mol. Also, the Tm in data set [2] amounted to 54.5 °C.

Regarding GATCTCGTGTGAGATC ((((((....)))))), in data set [1], the folding enthalpy is -37 kcal/mol. The Tm in data set [2] is 53.1 °C.

On to GATCTCGTTGGAGATC ((((((....)))))), for which the folding enthalpy in data set [1] was -42.3 kcal/mol. Further, the Tm in data set [2] was 54.2 °C.

For the sequence GATCTCTAGAGAGATC ((((((....)))))), the folding enthalpy in data set [1] is -40.9 kcal/mol. For the same sequence, the Tm in data set [2] amounted to 51 °C.

Consider GATCTCTAGGAGATC ((((((...)))))), for which the folding enthalpy in data set [1] is -39.1 kcal/mol. Moreover, the Tm in data set [2] came to 52.9 °C.

Regarding GATCTCTAGTGAGATC ((((((....)))))), the folding enthalpy in data set [1] is -36.9 kcal/mol. For the same sequence, the Tm in data set [2] turned out to be 50.3 °C.

Turning to GATCTCTATAGAGATC ((((((....)))))), the folding enthalpy in data set [1] is -38.7 kcal/mol. Also, the Tm in data set [2] came out at 55 °C.

For GATCTCTCAGAGATC ((((((...)))))), the folding enthalpy in data set [1] was -33.8 kcal/mol. Further, the Tm in data set [2] is 54.2 °C.

In the case of GATCTCTCCGGAGATC ((((((....)))))), the folding enthalpy in data set [1] is -39.6 kcal/mol. Further, the Tm in data set [2] turned out to be 56.2 °C.

With GATCTCTCTGGAGATC ((((((....)))))), the folding enthalpy in data set [1] was -42.8 kcal/mol. The Tm in data set [2] was determined as 54.8 °C.

For GATCTCTCTTGAGATC ((((((....)))))), in data set [1], the folding enthalpy is -37.9 kcal/mol. In addition, in data set [2], the Tm is 53.5 °C.

For GATCTCTGGGAGATC ((((((...)))))), the folding enthalpy in data set [1] is -34.7 kcal/mol. Moreover, in data set [2], the Tm was found to be 53.6 °C.

For GATCTCTGTGGAGATC ((((((....)))))), the folding enthalpy in data set [1] was -37.1 kcal/mol. Further, the Tm in data set [2] was found to be 57.2 °C.

As to GATCTCTTAGAGATC ((((((...)))))), in data set [1], the folding enthalpy is -38.9 kcal/mol. Also, in data set [2], the Tm was determined as 53.1 °C.

Turning to GATCTCTTCTGAGATC ((((((....)))))), the folding enthalpy in data set [1] is -39.8 kcal/mol. Further, the Tm in data set [2] worked out at 54.7 °C.
